Experimental findings from ChEMBL document CHEMBL3817747 (J Med Chem, 2016) are described below.

The assay relates to Influenza A virus. As to the kind of experiment: Antiviral activity against oseltamivir-resistant Influenza A virus A/WSN/1933(H1N1) infected in MDCK cells assessed as protection against virus-induced cytopathic effect after 48 hrs by CellTiter 96 AQueous Non-Radioactive cell proliferation assay. In kind it is functional, organism-based. Put shortly: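 Virus stock (100 TCID50, TCID50 set by serial dilution on MDCK and Reed–Müench) mixed 1:1 with inhibitor at varied concentrations, then used to infect MDCK cells (1 × 10^5 cells/mL) grown in DMEM with 10% FBS. Incubated 48 h, 37 °C, 5% CO2. CPE read by MTS-type reagent, 15 min, A490. EC50 from curve fit of % CPE vs concentration; mean ± SD of three experiments.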
In general terms: Damage to the host cells serves as the signal in cytopathic effect assays.

In general, EC50 refers to the concentration needed to bring the measured effect to its halfway point. For `CCC(CC)[C@H](NC(C)=O)[C@@H]1C[C@@H](P(=O)(O)O)C[C@H]1NC(=N)N`, the half-maximal effective concentration (EC50) turned out to be 343 nM.

On to `CCOP(=O)(O)[C@@H]1C[C@@H]([C@@H](NC(C)=O)C(CC)CC)[C@H](NC(=N)N)C1`, for which the EC50 stood at 88.7 nM.

For the compound `CCC(CC)[C@H](NC(C)=O)[C@@H]1C=C(P(=O)(O)O)C[C@H]1NC(=N)N`, the EC50 came out at 50.3 nM.

For `CCCCCCOP(=O)(O)[C@@H]1C[C@@H]([C@@H](NC(C)=O)C(CC)CC)[C@H](NC(=N)N)C1`, the EC50 amounted to 43.2 nM.

Take `CCCCCCOP(=O)(O)C1=C[C@@H]([C@@H](NC(C)=O)C(CC)CC)[C@H](NC(=N)N)C1`: the EC50 stood at 18.5 nM.

In the case of `CCOP(=O)(O)[C@H]1C[C@@H](NC(=N)N)[C@H]([C@@H](NC(C)=O)C(CC)CC)[C@@H]1O`, the EC50 turned out to be 66.5 nM.

As for `CCCCCCOP(=O)(O)[C@H]1C[C@@H](NC(=N)N)[C@H]([C@@H](NC(C)=O)C(CC)CC)[C@@H]1O`, the EC50 worked out at 18.6 nM.

Consider `CCC(CC)[C@H](NC(C)=O)[C@@H]1[C@H](O)[C@@H](P(=O)(O)O)C[C@H]1NC(=N)N`, for which the 50% effective concentration (EC50) is 260 nM.

Consider `CCOP(=O)(O)C1=C[C@@H]([C@@H](NC(C)=O)C(CC)CC)[C@H](NC(=N)N)C1`, for which the EC50 was 19.1 nM.

With `CCC(CC)O[C@@H]1C=C(C(=O)O)C[C@H](N)[C@H]1NC(C)=O` [OSELTAMIVIR CARBOXYLATE], the EC50 came to 5.5 nM.

For `CCC(CC)[C@H](NC(C)=O)[C@@H]1[C@H](O)[C@@H](C(=O)O)C[C@H]1NC(=N)N` [PERAMIVIR ANHYDROUS], the EC50 turned out to be 1.5 nM.

Take `CC(=O)N[C@H]1[C@H]([C@H](O)[C@H](O)CO)OC(C(=O)O)=C[C@@H]1NC(=N)N` [ZANAMIVIR]: the EC50 was 16.3 nM.
